Measured values published in ChEMBL document CHEMBL1157793, “Synthesis and antitumor activity of 1,5-disubstituted 1,2,4-triazoles as cis-restricted combretastatin analogues” (J Med Chem, 2010).
Active and inactive are the calls of the source. The rule behind the calls is not given here.

Experiments:
Jurkat [1] = assay: Induction of apoptosis in human Jurkat cells assessed as increase in ROS production at 50 nM by H2DCFDA staining based flow cytometry; assay type: functional, cell-based; conditions: TDE = time-dependent effect
Method in brief: (§1)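 After 24, 48, 72 h with 50 nM compound, Jurkat cells resuspended in HBSS with 2.5 µM HE or 0.1 µM H2DCFDA, 30 min at 37 °C, washed, and read by flow cytometry (excitation 488 nm; emission 585 nm HE, 530 nm DCF). Mean ± SEM of three independent experiments.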

K562 = assay: Antiproliferative activity against human K562 cells after 72 hrs by MTT assay; assay type: functional, cell-based; conditions: K562, 72 h
Method in brief: (§2)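 Cells seeded at 8×10^3 per well (Jurkat, HL-60, K562 in RPMI-1640; MCF7, A549, HeLa in DMEM; all with 10% FBS, penicillin/streptomycin), incubated 18 h at 37 °C, 5% CO2, then exposed to compound at varying concentrations in complete medium for 72 h.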

Jurkat [2] = assay: Induction of apoptosis in human Jurkat cells assessed as depolarization of mitochondrial membrane potential measured as annexin-V positive cells at 50 nM after 72 hrs by annexin-V-FITC and propidium iodide staining based flow cytometry (reference value: 3.0%); assay type: functional
Jurkat [3] = assay: Antiproliferative activity against human Jurkat cells after 72 hrs by MTT assay; assay type: functional, cell-based; method in brief: as §2
HeLa [4] = assay: Cell cycle arrest in human HeLa cells assessed as decrease in accumulation of cells at G1 phase at 7 to 250 nM after 24 hrs by propidium iodide staining-based flow cytometry; assay type: functional
Method in brief: (§3)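 5×10^5 exponentially growing cells treated with compound (7–250 nM range for 24 h; 30 nM for 24 and 48 h), collected, fixed in ice-cold 70% ethanol, lysed with buffer containing RNase A and 0.1% Triton X-100, PI-stained, and DNA content analysed by flow cytometry; phase distribution from DNA histograms. Mean ± SEM of three independent experiments.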

Jurkat [5] = assay: Induction of apoptosis in human Jurkat cells assessed as decrease in Bcl2 expression at 50 nM after 24 to 72 hrs by immunoblot method; assay type: functional, cell-based
Method in brief: (§4)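 Jurkat cells given 50 nM compound for varying times, washed in cold PBS, lysed on ice 30 min, cleared at 15000g, 4 °C; 20 µg protein run on 7.5–15% SDS-PAGE, blotted to PVDF, probed 2 h at room temperature with rabbit anti-PARP or anti-Bcl-2 (1:1000), peroxidase secondary, ECL detection; β-actin reprobe as loading control.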

Jurkat [6] = assay: Induction of apoptosis in human Jurkat cells assessed as increase in ROS production at 50 nM by HE staining based flow cytometry; assay type: functional, cell-based; conditions: TDE = time-dependent effect; method in brief: as §1
Jurkat [7] = assay: Cell cycle arrest in human Jurkat cells assessed as accumulation of cells at SubG1 phase at 7 to 250 nM after 24 hrs by propidium iodide staining-based flow cytometry; assay type: functional; method in brief: as §3
Jurkat [8] = assay: Induction of apoptosis in human Jurkat cells assessed as activation of caspase-3 at 50 nM by flow cytometry; assay type: functional, cell-based; conditions: TDE = time-dependent effect
Method in brief: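 Jurkat cells exposed to 50 nM compound for 24, 48 and 72 h, fixed in Cytofix buffer 20 min, washed in Perm/Wash, stained 30 min with FITC-conjugated anti-human active caspase-3 fragment antibody; percentage of positive cells by flow cytometry, mean ± SEM of three experiments.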

[9] = Inhibition of bovine brain tubulin polymerization after 20 mins by turbidimetry; design: species or system Bos taurus
Method in brief: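 Bovine brain tubulin (10 µM) preincubated with varying compound concentrations in glutamate buffer at 30 °C, chilled to 0 °C, 0.4 mM GTP added, then warmed to 30 °C in spectrophotometer; assembly followed by turbidity at 350 nm.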

Jurkat [10] = assay: Induction of apoptosis in human Jurkat cells assessed as increase in PARP cleavage at 50 nM after 24 hrs by immunoblot method; assay type: functional, cell-based; method in brief: as §4
HeLa [11] = assay: Cell cycle arrest in human HeLa cells assessed as increase in accumulation of cells at G2/M phase after 24 hrs by propidium iodide staining-based flow cytometry; assay type: functional; method in brief: as §3
Jurkat [12] = assay: Cell cycle arrest in human Jurkat cells by accumulation of cells at G2/M phase at 7 to 250 nM after by propidium iodide staining-based flow cytometry; assay type: functional; conditions: TDE = time-dependent effect; method in brief: as §3
HeLa [13] = assay: Cell cycle arrest in human HeLa cells by accumulation of cells at G2/M phase at 30 nM after 48 hrs by propidium iodide staining-based flow cytometry (reference value: 12%)
Jurkat [14] = assay: Cell cycle arrest in human Jurkat cells assessed as increase in accumulation of cells at G2/M phase at 7 to 250 nM after 24 hrs by propidium iodide staining-based flow cytometry; assay type: functional; method in brief: as §3
HeLa [15] = assay: Antiproliferative activity against human HeLa cells after 72 hrs by MTT assay; assay type: functional, cell-based
A549 = assay: Antiproliferative activity against human A549 cells after 72 hrs by MTT assay; assay type: functional, cell-based; conditions: A549, 72 h
Jurkat [16] = assay: Induction of apoptosis in human Jurkat cells assessed as depolarization of mitochondrial membrane potential measured as annexin-V positive cells at 50 nM after 24 hrs by annexin-V-FITC and propidium iodide staining based flow cytometry (reference value: 3.0%); assay type: functional
Jurkat [17] = assay: Induction of apoptosis in human Jurkat cells assessed as increase in annexin-V positive cells after 24 to 72 hrs by annexin-V-FITC and propidium iodide staining based flow cytometry; assay type: functional, cell-based
HeLa [18] = assay: Cell cycle arrest in human HeLa cells assessed as decrease in accumulation of cells at S phase at 7 to 250 nM after 24 hrs by propidium iodide staining-based flow cytometry; assay type: functional; method in brief: as §3
HL-60 = assay: Antiproliferative activity against human HL60 cells after 72 hrs by MTT assay; assay type: functional, cell-based; conditions: HL-60, 72 h
Jurkat [19] = assay: Induction of apoptosis in human Jurkat cells assessed as depolarization of mitochondrial membrane potential measured as annexin-V positive cells at 50 nM after 48 hrs by annexin-V-FITC and propidium iodide staining based flow cytometry (reference value: 3.0%); assay type: functional
Bos taurus [20] = species: Bos taurus; assay: Displacement of [3H]colchicine from bovine tubulin at 1 uM
Method in brief: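 [3H]Colchicine binding inhibition measured with reaction mixtures of 1 µM tubulin, 5 µM [3H]colchicine and 1 µM test compound.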

MCF7 = assay: Antiproliferative activity against human MCF7 cells after 72 hrs by MTT assay; assay type: functional, cell-based; conditions: MCF7, 72 h
HUVEC [21] = assay: Induction of apoptosis in HUVEC expressing GFP assessed as decrease in GFP-positive cell area at 0.5 uM to 10 uM after 30 mins by confocal microscopy; design: scale not given: the % may be the effect or the level left
Bos taurus [22] = species: Bos taurus; assay: Ratio of IC50 for comberestastatin-A4 to IC50 for drug for inhibition of bovine brain tubulin polymerization after 20 mins by turbidimetry
Gallus gallus = species: Gallus gallus; assay: Inhibition of vascular sprouts in chick embryo aorta assessed as vascular disruption at 10 uM after 30 mins by microscopy; assay type: functional, tissue-based
Method in brief: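 Aortic arches from day-14 chick embryos sliced, embedded in Matrigel with complete medium; endothelial sprouts formed over 24–48 h. Compound added at various concentrations and vascular channels imaged before and 30 min after addition.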

HUVEC [23] = assay: Induction of apoptosis in HUVEC expressing GFP assessed as formation of membrane blebs at 0.5 uM to 10 uM after 30 mins by confocal microscopy; conditions: Homo sapiens

| SMILES | Activity (Jurkat [1]) | Activity (Jurkat [2]) | IC50 (Jurkat [3]) [nM] | Activity (HeLa [4]) | Activity (Jurkat [5]) | Activity (Jurkat [6]) | Activity (Jurkat [7]) | Activity (Jurkat [8]) | IC50 [9] [nM] | Activity (Jurkat [10]) | Activity (HeLa [11]) | Activity (Jurkat [12]) | Activity (HeLa [13]) [%] | Activity (Jurkat [14]) | IC50 (HeLa [15]) [nM] | IC50 (A549) [nM] | Activity (Jurkat [16]) | Activity (Jurkat [17]) | Activity (HeLa [18]) | IC50 (HL-60) [nM] | also measured |
| --- | --- | --- | --- | --- | --- | --- | --- | --- | --- | --- | --- | --- | --- | --- | --- | --- | --- | --- | --- | --- | --- |
| CCOc1ccc(-c2ncnn2-c2cc(OC)c(OC)c(OC)c2)cc1Cl | tde | Active | 3 | Active | Active | tde | Active | tde | 1500 | Active | Dose-dependent effect | tde | 70 | Active | 6 | 10 | Active | Active | Active | 3 | IC50 (K562): 20 nM; Activity (Jurkat [19]): Active; Activity (Bos taurus [20]): 75%; IC50 (MCF7): 17 nM |
| CCOc1ccc(-c2ncnn2-c2cc(OC)c(OC)c(OC)c2)cc1 | tde | 44.5% | 5 | Active | Active | tde | Active | tde | 760 | Active | Dose-dependent effect | tde | 70 | Active | 15 | 100 | 14.4% | Active | Active | 20 | Activity (HUVEC [21]): 30%; Ratio IC50 (Bos taurus [22]): 2; Activity (Gallus gallus): Active; Activity (Jurkat [19]): 28.4%; Activity (Bos taurus [20]): 86%; IC50 (MCF7): 50 nM; Activity (HUVEC [23]): Active |
